Assay results published in ChEMBL document CHEMBL3872271, “Identification and validation of small molecule modulators of the NusB-NusE interaction” (Bioorg Med Chem Lett, 2017).

Experiments:
Bacillus subtilis [1] = experiment: Inhibition of Bacillus subtilis full length NusB/GST-tagged NusE interaction at 25 uM preincubated with NusE for 15 mins followed by incubation with NusB for 1 hr by ELISA
Outline: (§1)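 Wells coated overnight at 4 °C with purified full-length B. subtilis NusB (250 nM in PBS), then blocked with 1% BSA/PBS for 2 h at RT. Inhibitor preincubated with GST-NusE (200 nM) for 15 min at 37 °C, then added to wells for 1 h at RT. Bound NusE detected with rabbit anti-GST (1:2000), goat anti-rabbit HRP (1:2000) and TMB (6 min, 37 °C), read at OD 600 nm.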

Escherichia coli = experiment: Growth inhibition of Escherichia coli DH5alpha at 200 uM measured every 10 mins for 16 hrs; format: functional; details: DH5[alpha], read-out: GI
Outline: (§2)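 Cells grown at 37 °C in LB with shaking to OD 0.6–0.7 AU, then added to LB containing compound (50 mM DMSO stocks, serially diluted to 200 μM). Plates incubated at 37 °C, 200 rpm. OD600 was read every 10 min for 16 h with LB as blank. Triplicates, with growth compared to cells given equal DMSO.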

Bacillus subtilis [2] = experiment: Growth inhibition of Bacillus subtilis at 200 uM measured every 10 mins for 16 hrs; format: functional; details: read-out: GI; outline: as §2
[3] = Inhibition of Bacillus subtilis full length NusB/GST-tagged NusE preincubated with NusE for 15 mins followed by incubation with NusB for 1 hr by ELISA; outline: as §1

Molecule	inhibition (Bacillus subtilis [1])	IC50 [3]	inhibition of growth at 200 µM (Escherichia coli)	inhibition of growth at 200 µM (Bacillus subtilis [2])
COc1ccc(-c2cc(-c3ccc(OC)c(OC)c3)nc(NS(=O)(=O)c3ccc(N)cc3)n2)c(OC)c1	3%	–	–	–
O=[N+]([O-])c1ccc(OCC(O)CNCCNc2nccc(C(F)(F)F)n2)cc1 (racemic)	–	–	11%	19%
Oc1ccccc1CNc1ccc(OCCCCOc2ccc(NCc3ccccc3O)cc2)cc1	45%	210 µM	–	–
H-YDHRLLDQS-NH2	–	71 µM	–	–

The next lines start with results.

inhibition (Bacillus subtilis [1])	IC50 [3]	Molecule	inhibition of growth at 200 µM (Escherichia coli)	inhibition of growth at 200 µM (Bacillus subtilis [2])
88%	6.1 µM	COc1ccc(-c2cc(-c3ccc(OC)c(OC)c3)nc(NS(=O)(=O)c3ccc(NC(C)=O)cc3)n2)c(OC)c1	21%	9%
48%	–	COc1ccc(/C=C/C(=O)c2ccc(OC)c(OC)c2)c(OC)c1	–	–
5%	–	COc1cc(/C=N/NC(=O)CCc2ccc(O)cc2)cc(OC)c1OC	10%	44%
52%	19.8 µM	CCNC(=O)Nc1ccc(OCCCCOc2ccc(NC(=O)NCC)cc2)cc1	17%	–
